16 compounds from ChEMBL document CHEMBL1148339, “Synthesis, structure-activity relationships, and drug resistance of beta-d-3'-fluoro-2',3'-unsaturated nucleosides as anti-HIV Agents” (J Med Chem, 2004) can be followed below.

For orientation: half-life means the time needed for the level to fall by half in the phase considered. Low readings indicate fast loss, high ones slow loss. What is called IC50 is the concentration needed to halve the response being measured. One may read the EC50 as the concentration needed to bring the measured effect to its halfway point. A high value points to a less potent agent.

For series [1], the system named is adenosine deaminase (ADA). Put plainly: Ability to get deaminated by adenosine deaminase (ADA); Expressed as t1/2. The class given is ADME, Bos taurus. Conditions: cattle. In a few lines:
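Calf intestinal mucosa adenosine deaminase, 0.15 units, in phosphate buffer pH 7.4 at 25 °C; substrate at 20 μM. Deamination followed by UV absorbance at 265 nm, with substrate concentration derived from absorbance change over time to give half-life.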

A short description of series [2]: Cytotoxicity against human peripheral blood mononuclear cells (PBMC). The class given is functional, cell-based. A digest of the protocol: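 Uninfected PHA-stimulated human PBM cells from seronegative donors (Ficoll–Hypaque), 5 × 10⁴ cells/well, 10-fold serial compound dilutions, 5 days at 37 °C in 5% CO₂/air. MTT assay read at 570 nm; IC50 by median effect method.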

The nature of series [3]: t1/2 (half life) period was determined. The class given is ADME.
For series [4], the system named is Human immunodeficiency virus 1. Put plainly: Effective concentration against HIV-1 in human peripheral blood mononuclear cells (PBMC). The class given is functional, organism-based. A digest of the protocol: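 PBM cells infected in bulk for 1 h with HIV-1 LAI (100 TCID50/1 × 10⁷ cells, flask, or 200 TCID50/6 × 10⁵ cells/well), then cultured 5 days at 37 °C with 10-fold compound dilutions in IL-2 medium. Supernatant virus pelleted; RT activity measured with poly(rA)·oligo(dT) and [³H]TTP, 2 h 37 °C. EC50/EC90 by median effect method.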

Series [5] concerns Human immunodeficiency virus 1. Put plainly: Effective concentration against Wild Type HIV-1 virus in human peripheral blood mononuclear cells.
The subject of series [6] is Human immunodeficiency virus 1. Put plainly: Effective concentration against M184V HIV-1 virus in human peripheral blood mononuclear cells.
The subject of series [7] is Vero. Put plainly: Cytotoxicity against Vero cell line. The format is functional, cell-based. Conditions: Chlorocebus sabaeus. A digest of the protocol: (§1)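 Log-phase Vero (African green monkey kidney) cells seeded 5 × 10³ cells/well with 10-fold serial compound dilutions, cultured 3 days at 37 °C, humidified 5% CO₂/air.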
Series [8] deals with CCRF-CEM. Put plainly: Cytotoxicity against T-lymphoblastoid cell line (CEM). The format is functional, cell-based. Particulars: Homo sapiens. A digest of the protocol:
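CEM T-lymphoblastoid cells in log phase, seeded 2.5 × 10³ cells/well with 10-fold serial dilutions of compound, 4 days at 37 °C in humidified 5% CO₂/air.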

Series [9] concerns Vero. Put plainly: Cytotoxicity against vero cell line. Particulars: Chlorocebus sabaeus. The format is functional, cell-based. A digest of the protocol:
as §1

A short description of series [10]: t1/2 (half life) period was determined; No decomposition observed up to 7 days. The class given is ADME. Conditions: 168 h.

Regarding `Nc1ncnc2c1ncn2[C@@H]1O[C@H](CO)C=C1F`, the half-life in [1] was 42 min.
`Nc1ccn([C@H]2C=C[C@@H](CO)O2)c(=O)n1` displayed an IC50 in series [2] of 65 µM. The compound further had a half-life in series [3] of 1 h. Further, the EC50 in series [4] is 0.005 µM.
Turning to `Nc1ncnc2c1ncn2[C@@H]1O[C@H](CO)[C@@H](O)[C@H]1O` [ADENOSINE], in series [1], the half-life stood at 0.5 min.
Regarding `Cc1cn([C@H]2C[C@H](N=[N+]=[N-])[C@@H](CO)O2)c(=O)[nH]c1=O` [ZIDOVUDINE], the EC50 in series [5] was determined as 0.0041 µM; in series [6], 0.0027 µM.
Regarding `Cc1cn([C@H]2C=C(F)[C@@H](CO)O2)c(=O)[nH]c1=O`, the IC50 in series [2], in series [7] and in series [8] was greater than 100 µM each time. Further, the EC50 in [4] was greater than 100 µM.
As for `Nc1nc(O)c2ncn([C@H]3C=C(F)[C@@H](CO)O3)c2n1`, the results for the IC50 in series [2], in series [8] and in series [9] were greater than 100 µM, greater than 100 µM and 75.5 µM, respectively. Moreover, in series [4], the EC50 amounted to 44.9 µM.
For the compound `Nc1ccn([C@@H]2C=C(F)[C@H](CO)O2)c(=O)n1`, the IC50 in series [2] is 86.9 µM; in [8], greater than 100 µM; in [9], greater than 100 µM. The EC50 in series [5] worked out at 0.089 µM; in series [4], 0.089 µM; in series [6], 2.4 µM.
Take `Nc1ncnc2c1ncn2[C@H]1C=C[C@@H](CO)O1`: the half-life in series [1] was 4460 min.
As for `Nc1ncnc2c1ncn2[C@@H]1C=C(F)[C@H](CO)O1`, the IC50 in [2], in series [8] and in [9] was greater than 100 µM each time. The EC50 in [4] is greater than 100 µM.
Regarding `Nc1nc(=O)n([C@@H]2C=C(F)[C@H](CO)O2)cc1F`, the IC50 in [2], in series [8] and in series [9] was greater than 100 µM each time. The EC50 in series [4] worked out at 0.018 µM.
As for `Nc1ncnc2c1ncn2[C@H]1C=C(F)[C@@H](CO)O1`, the IC50 in series [2], in series [8] and in [9] was greater than 100 µM each time. In series [4], the midpoint of the response, the EC50, lay at 6.55 µM. Further, the half-life in series [1] turned out to be 56 min.
For `Nc1ccn([C@@H]2O[C@H](CO)C=C2F)c(=O)n1`, the T1/2 entry in [10] is “Infinity”.
In the case of `Nc1ccn([C@H]2C=C(F)[C@@H](CO)O2)c(=O)n1`, the IC50 in series [2], in [8] and in series [9] was greater than 100 µM in each case. Moreover, the results for the EC50 in [5], in series [4] and in [6] were 2.3 µM, 2.3 µM and 19.7 µM, respectively. For the same compound, the half-life in series [3] was 48 h.
Regarding `Nc1nc(=O)n([C@H]2C=C(F)[C@@H](CO)O2)cc1F`, the IC50 in series [2], in [8] and in series [9] was greater than 100 µM each time. In series [4], this compound came in with an EC50 of 9.29 µM.
With `OC[C@H]1O[C@@H](n2cnc3c(O)ncnc32)C=C1F`, the IC50 in series [2] was greater than 100 µM; in series [8] it was 77.7 µM; in [9], greater than 100 µM. This compound registered an EC50 in series [4] of 12.8 µM.
Regarding `O=c1ccn(C2C=C(F)C(CO)O2)c(=O)[nH]1` (stereo not given), the IC50 in series [2] is greater than 100 µM; in [8], greater than 100 µM; in series [9], 82.6 µM. Besides, the EC50 in [4] was greater than 100 µM.
